Source: ChEMBL document CHEMBL2417549, “Identification of 2,3-dihydro-1H-pyrrolo[3,4-c]pyridine-derived ureas as potent inhibitors of human nicotinamide phosphoribosyltransferase (NAMPT)” (Bioorg Med Chem Lett, 2013)

How the values were obtained:
[1] = Apparent permeability across apical to basolateral side in MDCK cells at 10 uM by LC-MS/MS analysis; assay type: ADME, cell-based, Canis lupus familiaris; details: dog
Summary of the method: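 Apparent permeability, Papp A-B, measured across MDCK cell monolayers. Mean of at least two runs.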

[2] = Cmax in NCR nude mouse at 5 mg/kg, po; assay type: ADME, organism-based; set-up: dose 5 mg/kg, route oral; details: in vivo
Summary of the method: (§1)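 Female NCR nude mice given a single 5 mg/kg IV or oral dose as a solution in 35:10:15:40 PEG400:EtOH:PG:H2O. Plasma concentration-time profiles were used to derive Cmax, Tmax, Vss, CL, half-life and bioavailability.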

[3] = Tmax in NCR nude mouse at 5 mg/kg, po; assay type: ADME, organism-based; set-up: dose 5 mg/kg, route oral; details: in vivo; summary of the method: as §1
[4] = Volume of distribution at steady state in NCR nude mouse at 5 mg/kg, iv; assay type: ADME, organism-based; set-up: dose 5 mg/kg, route intravenous; details: in vivo, read-out: Vdss; summary of the method: as §1
[5] = Oral bioavailability in NCR nude mouse at 5 mg/kg; assay type: ADME, organism-based; details: in vivo; summary of the method: as §1

Papp A→B at 10 µM [1] [×10⁻⁶ cm/s]	SMILES	further results
8.3	O=C(NCc1ccc(S(=O)(=O)c2ccccc2)cc1)N1Cc2ccncc2C1	–
2.5	Cc1ccc(S(=O)(=O)c2ccc(CNC(=O)N3Cc4ccncc4C3)cc2)cn1	Cmax [2]: 330 nM; Tmax [3]: 15 min; Vd [4]: 2.04 L/kg; bioavailability [5]: 20.3%
0.5	Nc1ccc(S(=O)(=O)c2ccc(CNC(=O)N3Cc4ccncc4C3)cc2)cn1	–
4.1	CC(C)n1cc(S(=O)(=O)c2ccc(CNC(=O)N3Cc4ccncc4C3)cc2)cn1	–
0.1	O=C(NCc1ccc(S(=O)(=O)C2CCN(C3COC3)CC2)cc1)N1Cc2ccncc2C1	–
0.1	O=C(NCc1ccc(S(=O)(=O)C2CCN(C3CCOCC3)CC2)cc1)N1Cc2ccncc2C1	–
